Measured values from ChEMBL document CHEMBL3763095, “Naphtho[1',2':4,5]imidazo[1,2-a]pyridine-5,6-diones: Synthesis, enzymatic reduction and cytotoxic activity” (Bioorg Med Chem Lett, 2016).
The source made the active and inactive calls. The calls are words filed in the database; no cut-off is given here.

How the values were obtained:
[1] = biological target: NAD(P)H dehydrogenase [quinone] 1 (Homo sapiens) (UniProt P15559); assay: Activity of NQO1 (unknown origin) assessed as O2 uptake at 5 to 15 uM by polarographic analysis in the presence of catalase and 150 to 200 uM NADPH
[2] = biological target: NAD(P)H dehydrogenase [quinone] 1 (Homo sapiens) (UniProt P15559); assay: Activity of NQO1 (unknown origin) assessed as reduction of cytochrome c at 5 to 15 uM in the presence of superoxide dismutase and 150 to 200 uM of NADPH
Outline: (§1)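 NQO1-catalysed quinone reduction coupled to cytochrome c (50 µM) as the terminal single-electron acceptor.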

Escherichia coli = assay: Antibacterial activity against Escherichia coli ATCC 25922 after 16 hrs by two-fold microdillution method; format: functional, organism-based
Salmonella enterica = assay: Antibacterial activity against Salmonella enterica SL 5676 after 16 hrs by two-fold microdillution method; format: functional, organism-based
[3] = biological target: NAD(P)H dehydrogenase [quinone] 1 (Homo sapiens) (UniProt P15559); assay: Activity of NQO1 (unknown origin) assessed as reduction of cytochrome c at 5 to 15 uM by spectrophotometric analysis relative to NADPH oxidation rate; design: scale not given: the % may be the effect or the level left; outline: as §1
[4] = biological target: NAD(P)H dehydrogenase [quinone] 1 (Homo sapiens) (UniProt P15559); assay: Substrate inhibition of NQO1 (unknown origin) by spectrophotometric analysis in the presence of 12.5 to 200 uM NADPH

Sequence of NAD(P)H dehydrogenase [quinone] 1 (Homo sapiens) (P15559 whole entry): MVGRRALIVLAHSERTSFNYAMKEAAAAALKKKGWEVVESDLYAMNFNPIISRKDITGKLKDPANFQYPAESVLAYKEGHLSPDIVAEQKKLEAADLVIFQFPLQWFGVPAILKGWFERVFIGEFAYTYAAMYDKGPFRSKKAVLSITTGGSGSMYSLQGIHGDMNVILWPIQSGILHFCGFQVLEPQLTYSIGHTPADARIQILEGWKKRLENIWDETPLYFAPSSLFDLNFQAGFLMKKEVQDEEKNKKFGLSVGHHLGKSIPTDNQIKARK

| Compound | Activity [1] | Activity [2] | Activity (Escherichia coli) | Activity (Salmonella enterica) | Activity [3] | inhibition [4] |
| --- | --- | --- | --- | --- | --- | --- |
| O=C1C(=O)c2c(nc3ccc(F)cn23)-c2ccccc21 | inactive | inactive | inactive | inactive | 180% | – |
| COc1ccc2nc3c(n2c1)C(=O)C(=O)c1ccccc1-3 | inactive | inactive | inactive | inactive | 180% | Active |
| O=C1C(=O)c2c(nc3ccccn23)-c2ccc([N+](=O)[O-])cc21 | inactive | inactive | inactive | inactive | 180% | – |
| O=C1C(=O)c2c(nc3ccc(Br)cn23)-c2ccccc21 | inactive | inactive | inactive | inactive | 180% | – |
| O=C1C(=O)c2c(nc3ccc4ccccc4n23)-c2ccccc21 | inactive | inactive | inactive | inactive | 180% | – |
| O=C1C(=O)c2c(nc3ccc([N+](=O)[O-])cn23)-c2ccccc21 | inactive | inactive | inactive | inactive | 180% | – |
| O=C1C(=O)c2c(nc3ncccn23)-c2ccccc21 | inactive | inactive | inactive | inactive | 180% | – |
| Cc1cccn2c3c(nc12)-c1ccccc1C(=O)C3=O | inactive | inactive | inactive | inactive | 180% | – |
| O=C1C(=O)c2c(nc3ccc(C(F)(F)F)cn23)-c2ccccc21 | inactive | inactive | inactive | inactive | 180% | – |
| Cc1ccn2c3c(nc2c1)-c1ccccc1C(=O)C3=O | inactive | inactive | inactive | inactive | 180% | – |
| Cc1ccc2nc3c(n2c1)C(=O)C(=O)c1ccccc1-3 | inactive | inactive | inactive | inactive | 180% | – |
| O=C1C(=O)c2c(nc3ccccn23)-c2ccccc21 | inactive | inactive | inactive | inactive | 180% | Active |
| O=C1C(=O)c2c(nc3ccc(Cl)cn23)-c2ccccc21 | inactive | inactive | inactive | inactive | 180% | – |
